Data from ChEMBL document CHEMBL1149249 (J Med Chem, 2004).
pKi: −log10 of the molar value.

Key:
[1] = target: Adenosine receptor A2a (Rattus norvegicus, UniProt P30543); experiment: Displacement of [3H]ZM241385 from adenosine A2A receptor in rat brain membrane; format: cell membranes
[2] = target: T1, Adenosine receptor A1 (Rattus norvegicus, UniProt P25099); experiment: Displacement of [3h]DPCPX from adenosine A receptor in rat cerebral cortex membrane
T1 sequence (P25099 whole entry): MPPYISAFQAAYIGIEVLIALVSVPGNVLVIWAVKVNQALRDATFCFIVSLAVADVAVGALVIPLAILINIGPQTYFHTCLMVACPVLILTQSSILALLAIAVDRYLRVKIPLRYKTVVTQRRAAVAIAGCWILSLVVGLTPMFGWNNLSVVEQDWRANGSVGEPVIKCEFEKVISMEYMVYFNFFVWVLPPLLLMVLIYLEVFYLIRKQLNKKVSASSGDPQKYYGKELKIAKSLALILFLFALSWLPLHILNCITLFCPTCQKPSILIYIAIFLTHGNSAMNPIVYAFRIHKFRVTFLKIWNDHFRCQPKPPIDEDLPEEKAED

[3] = Metabolic stability in rat liver microsomes at 2 uM after 15 mins; format: ADME, Microsome; settings: read-out: Stability
How it was run: (§1)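 Test compound at 2 μM final was incubated at 37 °C with shaking in Sprague–Dawley rat liver microsomes in 66 mM potassium phosphate pH 7.4. An NADP+/glucose-6-phosphate/MgCl2/G6P dehydrogenase regenerating system was present. Aliquots taken at 0, 15, 30 and 60 min were quenched in acetonitrile containing DPCPX internal standard. Percent parent remaining was measured by LC/MS.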

[4] = Metabolic stability in rat liver microsome at 2 uM after 30 mins; format: ADME; settings: liver microsomes, read-out: Stability; how it was run: as §1
[5] = Metabolic stability in rat liver microsome at 2 uM after 60 mins; format: ADME; settings: liver microsomes, read-out: Stability; how it was run: as §1
[6] = system: Mus musculus; experiment: Reduction of haloperidol-induced catalepsy in orally dosed CD1 mouse; format: functional; settings: CD1, po
How it was run: (§2)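 Male CD-1 mice (25–30 g) received haloperidol 3 mg/kg sc. Bar test used a 4.5 cm high, 1 cm bar with a 120 s cutoff, measured every 30 min. Once baseline catalepsy was stable (about 3 h), compound or vehicle was given by oral gavage. Catalepsy was then scored every 30 min for 2 h. Analysis was one-way ANOVA with Dunnett's post hoc test.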

[7] = system: Rattus norvegicus; experiment: Reduction of haloperidol-induced catalepsy in orally dosed Sprague-Dawley rat; format: functional; settings: po
How it was run: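 Male Sprague–Dawley rats (225–275 g) were given haloperidol 1 mg/kg, with bar tests every 30 min (1 cm bar, 10 cm high, 120 s maximum). After a stable cataleptic baseline at about 3 h, compound or vehicle was dosed by oral gavage. The bar test was repeated every 30 min for 2 h. Data were analyzed by one-way ANOVA with Dunnett's test.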

[8] = system: Mus musculus; experiment: Reduction of haloperidol-induced catalepsy in CD1 mouse within 30 mins at 3 mg/kg, po; format: functional; parameters: scale not given: the % may be the effect or the level left; how it was run: as §2

Adenosine receptor A2a, sequence (P30543 whole entry): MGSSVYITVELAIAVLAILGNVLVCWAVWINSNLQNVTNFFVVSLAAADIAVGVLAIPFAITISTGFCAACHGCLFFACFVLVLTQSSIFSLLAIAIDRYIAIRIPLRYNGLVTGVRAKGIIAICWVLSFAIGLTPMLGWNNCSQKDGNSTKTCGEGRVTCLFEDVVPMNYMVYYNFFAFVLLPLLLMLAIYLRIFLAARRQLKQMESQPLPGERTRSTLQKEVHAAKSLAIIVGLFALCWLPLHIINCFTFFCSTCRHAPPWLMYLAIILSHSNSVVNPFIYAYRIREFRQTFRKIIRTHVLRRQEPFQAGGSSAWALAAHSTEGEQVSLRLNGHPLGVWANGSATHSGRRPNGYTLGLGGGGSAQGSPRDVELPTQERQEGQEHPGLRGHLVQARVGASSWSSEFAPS

Row | Compound | Ki [1] | pKi [2] | remaining at 0.25 h, 2 µM [3] [%] | remaining at 0.5 h, 2 µM [4] [%] | remaining at 1 h, 2 µM [5] [%] | Ki [2] | pKi [1] | ED50 [6] [mg/kg] | ED50 [7] [mg/kg] | Activity [8] [%]
1 | Nc1nc(N2CCN3C[C@@H](COc4cccc(F)c4)CC[C@H]3C2)nc2nc(-c3ccco3)nn12 (racemic) | 0.2 nM (antagonist) | 5.48 | 57 | 36 | 12 | – | – | – | – | –
2 | Nc1nc(NC[C@H]2CCCN2Cc2c(F)cccc2F)nc2nc(-c3ccco3)nn12 | 3.6 nM (antagonist) | – | – | – | – | 427 nM (antagonist) | – | 10 | 10 | –
3 | Cn1nc(C(F)(F)F)c(CN2CCN(c3nc(N)n4nc(-c5ccco5)nc4n3)CC2)c1Cl | – | – | 14 | – | – | – | – | 3 | 3 | –
4 | Nc1nc(NC[C@@H]2CC[C@@H]3CN(c4ncccn4)CCN3C2)nc2nc(-c3ccco3)nn12 (racemic) | 0.3 nM (antagonist) | 5.80 | 89 | 65 | 43 | – | – | – | – | –
5 | Nc1nc(N2CCN3C[C@@H](COc4ccc5ncccc5c4)CC[C@H]3C2)nc2nc(-c3ccco3)nn12 | 0.6 nM (antagonist) | 5.46 | 42 | 25 | 16 | – | – | – | – | –
6 | Cn1nc(C(F)(F)F)c(CN2CCN3C[C@@H](CNc4nc(N)n5nc(-c6ccco6)nc5n4)CC[C@@H]3C2)c1Cl (racemic) | – | < 6.00 | – | – | – | – | < 6.30 | – | – | –
7 | Nc1nc(N2CCN3C[C@@H](COc4ccc(F)cc4)CC[C@H]3C2)nc2nc(-c3ccco3)nn12 (racemic) | 4 nM (antagonist) | < 6.30 | – | – | – | – | – | – | – | –
8 | Cc1nn(C)c(Cl)c1CN(Cc1c(C)nn(C)c1Cl)C[C@H]1CC[C@H]2CN(c3nc(N)n4nc(-c5ccco5)nc4n3)CCN2C1 | 180 nM (antagonist) | < 6.00 | – | – | – | – | – | – | – | –
9 | Nc1nc(N2CCN3CCC[C@H]3C2)cc2nc(-c3ccco3)nn12 | 110 nM (antagonist) | < 6.30 | – | – | – | – | – | – | – | –
10 | Nc1nc(N2CCN3C[C@@H](Cn4cnnn4)CC[C@H]3C2)nc2nc(-c3ccco3)nn12 (racemic) | 14 nM (antagonist) | < 6.30 | – | – | – | – | – | – | – | –
11 | COc1ccc(OC[C@H]2CC[C@H]3CN(c4nc(N)n5nc(-c6ccco6)nc5n4)CCN3C2)cc1 (racemic) | 35 nM (antagonist) | < 6.30 | – | – | – | – | – | – | – | –
12 | Nc1nc(N2CCN3C[C@@H](CNCc4ccc(F)cc4F)CC[C@H]3C2)nc2nc(-c3ccco3)nn12 | 2 nM (antagonist) | 5.96 | – | – | – | – | – | – | – | –
13 | Nc1cc(N2CCN3CCC[C@H]3C2)nc2nc(-c3ccco3)nn12 | 170 nM (antagonist) | < 6.30 | – | – | – | – | – | – | – | –

Now from value to compound, other results behind:

Row | Ki [1] | pKi [2] | remaining at 0.25 h, 2 µM [3] [%] | remaining at 0.5 h, 2 µM [4] [%] | remaining at 1 h, 2 µM [5] [%] | Ki [2] | pKi [1] | Compound | ED50 [6] [mg/kg] | ED50 [7] [mg/kg] | Activity [8] [%]
14 | 30 nM (antagonist) | 5.92 | 67 | 75 | 61 | – | – | Nc1nc(N2CCN3CCC[C@@H]3C2)nc2nc(-c3ccco3)nn12 | – | – | –
15 | 230 nM (antagonist) | < 6.30 | 97 | 81 | 51 | – | – | Nc1cc(N2CCN3C[C@@H](CO)CC[C@H]3C2)nc2nc(-c3ccco3)nn12 (racemic) | – | – | –
16 | 45 nM (antagonist) | – | 100 | 100 | 100 | 660 nM (antagonist) | – | Nc1nc(N2CCN3C[C@@H](CO)CC[C@H]3C2)nc2nc(-c3ccco3)nn12 (racemic) | – | – | >50
17 | 240 nM (antagonist) | < 6.00 | – | – | – | – | – | Nc1nc(N2CCN3C[C@H](CO)CC[C@H]3C2)cc2nc(-c3ccco3)nn12 (racemic) | – | – | –
18 | 96 nM (antagonist) | < 6.30 | 100 | 100 | 85 | – | – | Nc1nc(N2CCN3C[C@@H](CO)CC[C@H]3C2)cc2nc(-c3ccco3)nn12 (racemic) | – | – | >50
19 | 46 nM (antagonist) | < 6.30 | 69 | 54 | 36 | – | – | Nc1nc(N2CCN3CCC[C@H]3C2)nc2nc(-c3ccco3)nn12 | – | – | –
20 | 110 nM (antagonist) | < 6.30 | – | – | – | – | – | Nc1nc(N2CCN3[C@@H](CO)CCC[C@H]3C2)cc2nc(-c3ccco3)nn12 (racemic) | – | – | –
